DDE Tn6 FP inh = inhibitors of Tn6 peptide binding to human fibrin DD(E); P02675; Fibrin DD(E) TRITC-Tn6 fluorescence polarization displacement; inhibition, % at 8.3 µM; 370,000 tested, 0.21% active;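 active = inhibition above a per-campaign cutoff: mean of compounds within control limits plus 3 SD, cut at about 15% in these data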;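 note: 0% = median of all compound wells on the plate and 100% = blocking peptide control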
Target sequence (P02675 whole entry, looked up): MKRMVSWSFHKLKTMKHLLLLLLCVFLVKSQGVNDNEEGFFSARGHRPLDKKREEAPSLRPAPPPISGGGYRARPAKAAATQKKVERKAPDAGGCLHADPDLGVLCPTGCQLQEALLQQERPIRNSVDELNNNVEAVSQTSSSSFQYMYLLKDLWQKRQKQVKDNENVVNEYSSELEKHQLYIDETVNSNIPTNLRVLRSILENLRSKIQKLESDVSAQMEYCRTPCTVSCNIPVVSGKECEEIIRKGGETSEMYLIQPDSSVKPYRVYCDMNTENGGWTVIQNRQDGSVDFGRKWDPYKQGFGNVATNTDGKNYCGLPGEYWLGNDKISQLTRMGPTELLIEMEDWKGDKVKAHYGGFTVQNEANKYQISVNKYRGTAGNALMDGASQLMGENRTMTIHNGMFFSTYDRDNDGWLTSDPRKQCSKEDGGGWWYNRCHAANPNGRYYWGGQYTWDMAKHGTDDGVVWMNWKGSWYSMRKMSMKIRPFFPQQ
CendR NRP1 mod = alters CendR peptide binding to human NRP-1. AID 602438. FAM-RPARPAR peptide binding to NRP-1, fluorescence polarization. inhibition, % at 25 µM. 360,000 tested, 0.85% active;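 active = inhibition or corrected inhibition above about 18%, plus a signal ratio from 0.5 to 1.5, limit read from the data, passing the limit was not always enough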
aDG glyco up = alpha-DG glycosylation activation. AID 624168. 360,000 tested, 0.22% active. Pro5-aDG cells, alpha-DG glycosylation AlphaScreen (IIH6); 0% Pro5, 100% B10-LARGE cell signal. activation, % at 10 µM;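 active = activation of at least 8% versus controls, or a plate z-score of at least 8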;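 note: Pro5 are CHO cells carrying HIG-tagged alpha-DG that lacks glycosylation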
Tn7 DDE FP = inhibitors of Tn7 peptide binding to human fibrin DD(E); inhibition, % at 8.3 µM; 370,000 tested, 0.13% active; FP displacement of FITC-Tn7 peptide from fibrin DD(E); 0% = median of compound wells per plate;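 active = inhibition above the mean of compounds falling within the control limits plus 3 SD of them, cut at about 14% in these data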;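 note: 0% = plate median of compound wells and 100% = 10 µM Aha-Tn7 peptide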
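Also added: labelled Tn7 tracer, 0.1 µM; Assay system: human fibrin DD(E) protein; Amount: 2 µM fibrin DD(E); Schedule: 10 min compound pre-incubation, 3 h probe incubation at room temperature; Repeats: one replicate per compound; Read-out basis: percent inhibition; Measured by: fluorescence polarization of the labelled Tn7 tracer.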
Tn6 DDE ctr = DD(E)-Tn6 binding inhibition, counter-screen; shares compounds with DDE Tn6 FP inh; AID 720621; inhibition, % at 8.3 µM; Fibrin DD(E), TRITC-Tn6 fluorescence polarization displacement; 0% = median of compound wells, not DMSO; 680 tested, 2% active;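 active = inhibition above the mean of test compounds lying between the control limits plus 3 SD of those, cut at about 14% in these data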;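 note: 0% = median of compound wells and 100% = wells with Aha-Tn7 blocking peptide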
DDE Tn6 confirm = DD(E)-Tn6 binding inhibition, FP confirmation | shares compounds with DDE Tn6 FP inh | FP displacement of TRITC-Tn6 peptide from DD(E); 0% = per-plate median of test wells | inhibition, % at 8.3 µM | 680 tested, 10% active | AID 720631;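 active = inhibition above the mean of compounds lying within the control limits plus 3 SD, cut at about 16% in these data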;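 note: 100% = high control wells holding a competing inhibitor peptide at 10 µM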
Active calls of the source: *; / = no result given; + = active, no number. An excerpt weighted towards active compounds, which were near 1.3% of everything screened.

SMILES	DDE Tn6 FP inh	CendR NRP1 mod	aDG glyco up	Tn7 DDE FP	Tn6 DDE ctr	DDE Tn6 confirm
O=C(COC(=O)c1ccc(Sc2ncn[nH]2)c([N+](=O)[O-])c1)Nc1cccc(Cl)c1F	16*	/	/	2	8	6
COc1cc(N)c2ncccc2c1Br	19*	12	0	6	1	-1
c1ccc(-c2nnc(CN3CCN(c4ccccc4)CC3)o2)cc1	4	1	0	3	/	/
CCOC(=O)c1ccc(NC(=S)Nc2ccccc2)cc1	5	5	0	-5	/	/
CN1CC=C2C(C#N)=C(N)C(C#N)(C#N)[C@H](c3cccc(Cl)c3)C2C1 (some centres not stated)	18*	8	2	-2	4	-4
CCn1c(C)c(C2=CCN(S(=O)(=O)c3ccc(C)cc3)CC2)c2ccccc21	25*	-97	0	3	4	8
CC(C)C1OC2(C)OC(=N)C1(C#N)C(C#N)(C#N)C2c1ccccc1 (configuration not stated)	20*	-14	0	9	-3	2
C=C1CCN(C(CC(C)C)C(=O)OC)S(=O)(=O)c2ccccc21 (configuration not stated)	4	7	0	0	/	/
CCCCc1cc(=O)oc2c(CN(C)C)c(O)ccc12	16*	1	0	2	-2	-1
Cc1cc2ccccc2cc1CN1CCCCC1	16*	4	0	5	-4	-4
O=C1C2C3C=CC(C2C(=O)N1c1cccc(O)c1)C1C2C(=O)N(c4cccc(O)c4)C(=O)C2C31 (configuration not stated)	-2	-3	0	3	/	/
Cc1nc(C(F)(F)F)ccc1C(=O)N1CCC1(C)C(=O)NS(=O)(=O)c1ccc(C#N)cc1 (configuration not stated)	1	-14	0	3	/	/
Cc1cccc(NC2=NCC(=O)N2Cc2ccccc2)c1	-3	6	0	6	/	/
COc1ccccc1N=Nc1nc(-c2ccccc2)c(-c2ccccc2)[nH]1	21*	-3	0	-3	9	9
CSc1ccc(S(=O)(=O)N2CC(=O)Nc3ccccc32)cc1	16*	-14	0	-6	4	4
NNC(=O)CP(=O)(c1ccccc1)c1ccccc1	-2	-12	0	7	/	/
COc1ccc(NC(=O)/C(C#N)=C/c2cccnc2)c(OC)c1	9	-7	0	-1	/	/
CCOC(=O)c1sc(N(Cc2ccccc2)C(=O)COC(=O)c2ccc(O)cc2)nc1C	27*	0	0	6	9	-3
O=C1c2ccccc2/C(=C\c2ccc(Br)nc2)N1c1ccccc1	-6	/	/	-6	/	/
CCCCNC(=O)C1CCCN1C(=O)Nc1cccc(C)c1 (configuration not stated)	12	/	/	3	/	/
Cc1ccc(NCC(=O)c2ccccc2)cc1Cl	1	-18	0	6	/	/
O=C(COC(=O)c1ccccc1NC(=O)c1ccccc1)c1cccc([N+](=O)[O-])c1	17*	-18	0	3	3	5
Cc1ccccc1C(=O)NC1CCCCN(Cc2cccc(F)c2)C1=O (configuration not stated)	1	/	/	0	/	/
COc1ccc2ccccc2c1C=NNC(=O)c1cc(-c2ccc(C)c(C)c2)n[nH]1	26*	/	/	-1	12	16*
CNc1ccc2c3c(cccc13)C(=O)N(C)C2=O	47*	143	0	-6	53*	43*
SMILES	DDE Tn6 FP inh	CendR NRP1 mod	aDG glyco up	Tn7 DDE FP	Tn6 DDE ctr	DDE Tn6 confirm
CC1(C)Cc2c(c(-c3ccco3)nc3sc4c(NCCO)ncnc4c23)CO1	1	-19	0	0	/	/
C#CCNC(=O)C[C@H]1C[C@@]2(C(=O)OC)C(=C[C@H](COCc3ccccc3)O[C@@H]2C)N(Cc2ccc3c(c2)OCO3)C1=O	10	/	/	-3	/	/
O=S(=O)(Nc1cc(Sc2ncn[nH]2)c(O)c2ccccc12)c1ccccc1	1	18	0	1	/	/
CCOc1cc(C(=S)N2CCOCC2)ccc1OS(=O)(=O)c1ccc(NC(C)=O)cc1	-2	1	0	-1	/	/
COc1ccc(CNC(=O)N(C)C[C@@H]2OCc3ccccc3-c3c(n(C)c4ccccc34)C(=O)N([C@@H](C)CO)C[C@@H]2C)cc1	0	/	/	0	/	/
Cc1ccc(S(=O)(=O)N2CCC(=O)N(C(COCc3cccc(Cl)c3)C(C)C)CC2)cc1 (configuration not stated)	-6	6	1	-1	/	/
CCC(C#Cc1ccccc1)NCc1ccc(OC)cc1OC (configuration not stated)	-3	/	/	-1	/	/
Nn1c(SCC(=O)N2CCOCC2)nnc1-c1cc(-c2ccc(F)cc2)n[nH]1	16*	/	/	6	-6	-13
CS(=O)(=O)c1cccc(C(=O)Nc2ccccc2Cc2ccccc2)c1	16*	2	0	-3	0	-3
COC(=O)c1c(C)n(-c2ccccc2)c2ccc(O)cc12	0	-2	0	0	/	/
Cc1ccc(C2CC(=O)Oc3cc(O)ccc32)cc1 (configuration not stated)	34*	-28	0	7	-4	8
Cc1cccc(C)c1NC(=O)C1(C)CN(S(C)(=O)=O)CC(=O)N1Cc1ccc2c(c1)OCO2 (configuration not stated)	-12	-6	0	3	/	/
CCC(C)(C(=O)NC1CCCCC1)N(C(=O)Cc1cccs1)c1ccccc1 (configuration not stated)	15*	2	0	0	1	2
NS(=O)(=O)c1ccc(N2CCN(C(=O)C3COc4ccccc4O3)CC2)nc1 (configuration not stated)	18*	8	0	0	2	-5
O=C(NN=Cc1cccc(OCc2ccccc2)c1)c1cc(-c2ccc(Cl)cc2)n[nH]1	22*	/	/	-4	2	-1
CC(C)(C)OC(=O)NNC(=O)NC12CC3CC(CC(C3)C1)C2	1	9	0	3	/	/
COc1ccc(N=C2SCC(=O)N2CCc2ccc(OC)c(OC)c2)cc1	4	5	0	0	/	/
CC(C)CCNC(=O)C1CCN(S(=O)(=O)c2ccc3c(c2)CC(C)N3C(=O)C2CC2)CC1 (configuration not stated)	9	-2	0	-2	/	/
O=C(Nc1nc2c(Br)cccc2s1)c1ccc2c(c1)OCCO2	38*	/	/	-3	3	-9
Cc1cccc(CCNC(=O)CC2C(=O)NCCN2Cc2ccc(F)c(F)c2)n1 (configuration not stated)	-7	7	0	6	/	/
COCCCNc1ncnc2c1sc1nc(-c3ccco3)c3c(c12)CC(C)(C)OC3	18*	-20	0	6	-3	-12

Screening results (PubChem BioAssay)
